Data as given in ChEMBL document CHEMBL1806361, “Discovery of potent, selective, and orally bioavailable quinoline-based dipeptidyl peptidase IV inhibitors targeting Lys554” (Bioorg Med Chem, 2011).

Experiments:
Rattus norvegicus [1] = experiment: Oral bioavailability in rat at 1 mg/kg by LC/MS/MS; assay type: ADME, organism-based; conditions: in vivo
How it was run: (§1)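 Compound given orally at 1.0 mg/kg and intravenously at 0.1 mg/kg to rats and dogs. Blood sampled after dosing and spun to plasma. Plasma deproteinized with acetonitrile containing internal standard, then centrifuged. Supernatant diluted in 0.01 M ammonium acetate and spun again before LC/MS/MS quantitation. Values are means and SD of three experiments.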

[2] = Solubility of the compound in water at pH 6.8 by HPLC analysis; assay type: physicochemical
Rattus norvegicus [3] = experiment: AUC in rat at 1 mg/kg, po by LC/MS/MS; assay type: ADME, organism-based, Plasma; parameters: dose 1 mg/kg, route oral; conditions: in vivo; how it was run: as §1
Canis familiaris [4] = experiment: Oral bioavailability in dog at 1 mg/kg by LC/MS/MS; assay type: ADME, organism-based, Canis lupus familiaris; conditions: in vivo; how it was run: as §1
[5] = Metabolic stability in human liver microsomes at 1 uM after 60 mins by HPLC with UV detectors in presence of NADPH; assay type: ADME, Microsome; conditions: read-out: Stability
How it was run: (§2)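 Hepatic microsomes (0.2 mg protein/mL final) and compound (1 µM final) were mixed on ice. Reaction started with NADPH, run 60 min at 37 °C, and stopped with ice-cold acetonitrile. Zero-time controls were quenched before compound addition.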

[6] = Metabolic stability in dog liver microsomes at 1 uM after 60 mins by HPLC with UV detectors in presence of NADPH; assay type: ADME, Canis lupus familiaris, Microsome; conditions: read-out: Stability; how it was run: as §2
Canis familiaris [7] = experiment: AUC in dog at 1 mg/kg, po by LC/MS/MS; assay type: ADME, organism-based, Canis lupus familiaris, Plasma; parameters: dose 1 mg/kg, route oral; conditions: in vivo; how it was run: as §1
[8] = Volume of distribution at steady state in rat at 1 mg/kg, po and 0.1 mg/kg, iv by LC/MS/MS; assay type: ADME, organism-based; conditions: in vivo, read-out: Vdss; how it was run: as §1
[9] = Metabolic stability in rat liver microsomes at 1 uM after 60 mins by HPLC with UV detectors in presence of NADPH; assay type: ADME, Microsome; conditions: read-out: Stability; how it was run: as §2
[10] = Volume of distribution at steady state in dog at 1 mg/kg, po and 0.1 mg/kg, iv by LC/MS/MS; assay type: ADME, organism-based, Canis lupus familiaris; conditions: in vivo, read-out: Vdss; how it was run: as §1

- F (Rattus norvegicus [1]): 8%
- solubility [2]: > 5000 µg/mL
- AUC (Rattus norvegicus [3]): 28.5 ng·h/mL
- F (Canis familiaris [4]): 49.2%
- microsomal CLint at 1 µM [5]: 16 µL/min/mg
- microsomal CLint at 1 µM [6]: 2 µL/min/mg
- AUC (Canis familiaris [7]): 1410 ng·h/mL
- Vd [8]: 10.7 L/kg
- microsomal CLint at 1 µM [9]: 96 µL/min/mg
- Vd [10]: 1.49 L/kg
Structure (SMILES): Cc1ccc(-c2c(CN)c(CC(C)C)nc3ccc(N4CC(=O)NCC4=O)cc23)cc1.Cl.Cl
